Screening results from PubChem.
An excerpt weighted towards active compounds, which were near 2.5% of everything screened.
B2AR ag: human beta-2 adrenergic receptor agonism by FAP | P07550 | Am2.2-beta2AR cells, FAP receptor internalization, flow cytometry | response, % (no concentration beside the values) | actives 0.43% (n = 340,000) | AID 504454;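 active = response above a set limit, near 3 SD of response in nonfluorescent compounds, cut at about 42% in these data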
Target sequence (P07550 whole entry, looked up): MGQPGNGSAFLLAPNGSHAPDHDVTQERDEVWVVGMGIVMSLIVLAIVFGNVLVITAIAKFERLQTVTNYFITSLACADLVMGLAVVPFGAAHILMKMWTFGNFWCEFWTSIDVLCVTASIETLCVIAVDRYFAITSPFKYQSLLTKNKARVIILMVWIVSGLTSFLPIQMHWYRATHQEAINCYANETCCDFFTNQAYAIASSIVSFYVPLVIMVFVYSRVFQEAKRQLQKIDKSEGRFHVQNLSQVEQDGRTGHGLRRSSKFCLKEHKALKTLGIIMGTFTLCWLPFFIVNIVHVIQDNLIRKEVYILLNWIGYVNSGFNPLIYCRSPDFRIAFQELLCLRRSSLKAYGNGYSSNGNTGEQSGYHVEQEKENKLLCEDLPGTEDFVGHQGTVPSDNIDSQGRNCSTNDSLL
NadD inh: NadD (S. aureus) enzyme inhibition; purified NadD enzyme, colorimetric absorbance read-out; inhibition, % at 20 µM; actives 0.78% (n = 360,000); in the data active = inhibition above about 26%
SENP1 inh: inhibitors of human SENP1 SUMO protease catalytic domain; AID 624204; inhibition, % at 10 µM; recombinant SENP1 catalytic domain, CyPet-SUMO1-YPet FRET cleavage; actives 0.21% (n = 360,000); Q9P0U3;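 active = inhibition at least 30% at 10 µM, raw YFP signal under a set limit, fluorescence ratio 0.5 to 1.5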
Target sequence (Q9P0U3 419-644 limits assumed): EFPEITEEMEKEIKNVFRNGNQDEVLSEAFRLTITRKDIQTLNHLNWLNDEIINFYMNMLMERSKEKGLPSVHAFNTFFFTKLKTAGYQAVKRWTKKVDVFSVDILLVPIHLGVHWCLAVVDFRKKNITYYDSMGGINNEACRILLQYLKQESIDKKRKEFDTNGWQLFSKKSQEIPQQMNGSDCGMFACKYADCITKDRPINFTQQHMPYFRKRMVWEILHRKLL
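Test system: recombinant human SENP1 catalytic domain, His6-tagged / Medium: pH 8 Tris buffer with EDTA, NaCl, BME, BSA, NP40, catalase / Also added: SUMO1 FRET substrate flanked by Cypet and Ypet, 25 nM / Times: 50 min reaction at room temperature / Signal: FRET, CFP and YFP emission / Control set: no-enzyme low control and enzyme-plus-DMSO high control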
GRK2 aptamer HTS: blocks RNA aptamer binding to human GRK2; bead flow cytometry, FAM-aptamer displacement from GRK2; inhibition of aptamer binding, % at 10 µM; actives 0.59% (n = 330,000);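 active = inhibition of aptamer binding above 40%, roughly 3 SD of noise, on plates passing a quality check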;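 also: median bead fluorescence of bound FAM aptamer so fluorescent compounds give negative values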
ABHD5 PLIN5 PPI: blocks binding of human ABHD5 to perilipin-5; AID 602281; inhibition, % at 4 µM; Split G. princeps luciferase complementation, luminescence, 4 h; Q00G26+Q8WTS1; actives 0.78% (n = 360,000);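 active = inhibition above the mean inhibition across every tested compound plus 3 SD, cut at about 22% in these data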
GRK2 CP1: confirmation of human GRK2 inhibitors displacing RNA aptamer; shares compounds with GRK2 aptamer HTS; bead-bound GRK2, FAM-aptamer displacement, flow cytometry; aptamer displacement, % at 10 µM; actives 4% (n = 2,000); AID 504451;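 active = aptamer displacement above 40%, near three times the noise of non-fluorescent compounds, on plates passing quality checks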;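 also: negative values mostly reflect intrinsic compound fluorescence rather than true enhancement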
Aptamer quench SP: counter-screen for GRK2 aptamer inhibitors: fluorescent aptamer quenchers | AID 504580 | 2,000 tested, under 10 active | fluorescence response (% of DMSO), % at 10 µM | Carboxyfluorescein RNA aptamer on beads, flow cytometry quenching; hits give low values | shares compounds with GRK2 aptamer HTS;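 active = compounds that quench the bead-bound fluorescent RNA probe, cutting fluorescence to under half of the solvent control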;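 also: counterscreen run without GRK2 so only probe quenching by compound is measured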
GRK2 confirm 2: human GRK2 inhibition confirmation, cherry pick 2; inhibition of aptamer binding, % at 10 µM; 360 tested, under 10 active; bead-bound GRK2, FAM-aptamer displacement, flow cytometry; shares compounds with GRK2 aptamer HTS;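 active = inhibition of aptamer binding above 40%, about triple the noise seen with nonglowing compounds, on plates passing quality control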;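 also: negative values mostly come from compounds that fluoresce themselves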
FAM quench CP2: quenches fluorescent RNA aptamer, GRK2 hit artifact; shares compounds with GRK2 aptamer HTS; carboxyfluorescein RNA aptamer beads, flow cytometry quenching; hits give low values; fluorescence response vs DMSO, % at 10 µM; 360 tested, under 10 active;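 active = response vs DMSO under 50%, meaning signal dropped by over half, treated as fluorescence quencher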;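 also: labelled aptamer on streptavidin beads without GRK2 as a quench counter-screen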
Large screens that a line does not name were inactive (follow-up assays come after a bar, where shown).

O=C(COc1cc(Cl)c(Cl)cc1Cl)N1CCN(c2ccccn2)CC1	GRK2 aptamer HTS 95 | GRK2 CP1 inactive | Aptamer quench SP inactive
Cc1cc(=O)oc2cc(OCc3ccc(C(=O)OCC(=O)NC4CCS(=O)(=O)C4)cc3)ccc12 (centres undefined)	none
Nc1ccc2nc(-c3ccccc3)[nH]c2c1	none
COc1ccc2sc(-c3ccccc3OC)c(-c3ccc(OCCN(C)C)cc3)c2c1	none
O=C(CSc1nc2cc(Cl)ccc2s1)NCC1CCCO1 (centres undefined)	none
CCCCn1c(NC(C)=O)c(C#N)c2nc3ccccc3nc21	none
Cn1nnnc1Sc1ncnc2scc(-c3ccccc3)c12	none
O=C(NC1CCCCC1)C(c1ccc2ncccc2c1)N(Cc1ccc(F)cc1)C(=O)c1ccc2c(c1)OCCO2 (centres undefined)	GRK2 aptamer HTS 48.0 | GRK2 CP1 inactive | Aptamer quench SP inactive
O=C1CCCC(O)=C1N=Nc1cccc(C(=O)O)c1	GRK2 aptamer HTS 83 | GRK2 CP1 inactive | Aptamer quench SP inactive
COCCN(CC(=O)Nc1cccc(C)c1C)C(=O)C1CCN(S(=O)(=O)c2ccccc2)CC1	none (no result: GRK2 aptamer HTS)
O=C(CCC1CCCC1)NNC(=O)c1cccc(Cl)c1	none
CCCCN1CC(=O)N2[C@H]3c4cc(Cl)ccc4OC[C@@H]3[C@H](c3ccccc3)[C@]2(C)C1=O	none
COC(=O)c1ccc(-n2c(C)cc(C(=O)CCl)c2C)cc1	none
CCc1ccc(NC(=O)C/C(C)=N/NC(=O)COc2ccccc2C)cc1	none
COc1ccc(Cl)cc1N1C(=O)[C@@H]2C(c3cccc(OC)c3OC)=NO[C@@H]2C1=O	none | GRK2 confirm 2 inactive | FAM quench CP2 inactive
CC(Oc1ccccc1)C(=O)N(CCC1=CCCCC1)c1c(N)n(Cc2ccccc2)c(=O)[nH]c1=O (centres undefined)	none
O=C1CC(c2ccc(O)cc2)Oc2cc(O)cc(O)c21 (centres undefined)	none
COC(=O)Cn1c(CN2CCOCC2)nc2c1c(=O)[nH]c(=O)n2C	none | GRK2 CP1 inactive | Aptamer quench SP inactive
COCCCNCCOCCOc1ccc(C)cc1Br	GRK2 aptamer HTS 100 | GRK2 confirm 2 inactive | FAM quench CP2 inactive
CCOc1ncccc1C(=O)NNC(=O)c1ccccc1-n1cccc1	none
COC(=O)c1cc(-c2cccc([N+](=O)[O-])c2)c2c(=O)n(C)c(=O)n(C)c2n1	GRK2 aptamer HTS 79 | GRK2 CP1 inactive | Aptamer quench SP inactive
C/C=C(\C)C(=O)OC1c2c(ccc3ccc(=O)oc23)OC(C)(C)C1OC(C)=O (centres undefined)	none
CC(=O)c1ccc(NC(=O)c2cccc(N3C(=O)c4ccccc4C3=O)c2)cc1	B2AR ag 81, GRK2 aptamer HTS 48 | GRK2 confirm 2 inactive | FAM quench CP2 inactive
Cc1ccnc(NC(=O)c2ccc(S(=O)(=O)NCc3ccco3)cc2)c1	none
Cc1ccc(-c2cc(C(=O)NCc3cccs3)no2)cc1	none
Cc1oc2c(c(C)cc3oc(=O)c(CC(=O)NCCCN4CCCC4=O)c(C)c32)c1C	none | GRK2 CP1 inactive | Aptamer quench SP inactive
Cc1ccc2oc(C(=O)N(C)Cc3ccon3)c(C)c2c1	GRK2 aptamer HTS 92.0 | GRK2 CP1 inactive | Aptamer quench SP inactive
CCOC(=O)C1(CCc2ccccc2)CCN(C(=O)CN2C(=O)CSC2=O)CC1	GRK2 aptamer HTS 92 | GRK2 CP1 inactive | Aptamer quench SP inactive
COc1cc(OC)c(C2=NOC(C(=O)O)C2)cc1Cl (centres undefined)	none | GRK2 confirm 2 inactive | FAM quench CP2 inactive
Cc1cc(C)cc(C(=O)N2CCN(c3ccccn3)CC2)c1	none | GRK2 CP1 inactive | Aptamer quench SP inactive
COc1ccc(C(=O)NCc2ccc3c(c2)cc(C)n3C)cc1OC	none | GRK2 CP1 inactive | Aptamer quench SP inactive
COC(=O)c1cccc(NC(=O)c2cccc(-n3cnnn3)c2)c1	none (no result: B2AR ag, GRK2 aptamer HTS)
OCCc1ccccc1	none (no result: B2AR ag, NadD inh, SENP1 inh, ABHD5 PLIN5 PPI) | GRK2 CP1 inactive | Aptamer quench SP inactive
CCC(CC)COC(=O)C1=C(C)NC(=O)NC1c1ccc(N(C)C)cc1 (centres undefined)	none
C=CCNC(=O)c1ccc(C(=O)c2ccccc2)cc1	GRK2 aptamer HTS 67 | GRK2 CP1 inactive | Aptamer quench SP inactive
CCC(=O)N1c2ccc(S(=O)(=O)N3CCN(c4ccc([N+](=O)[O-])cc4)CC3)cc2CC1C (centres undefined)	none
Cc1ccc(CNC(=O)CC(C)S(=O)(=O)c2ccc3c(c2)NC(=O)CO3)cc1 (centres undefined)	none
Cc1cc(F)ccc1NC(=O)c1cc(S(=O)(=O)N2CCc3ccccc32)cn1C	GRK2 aptamer HTS 73 | GRK2 CP1 inactive | Aptamer quench SP inactive
CCOc1ccc(CNC(=O)C2CCCN(S(=O)(=O)N3CC(C)CC(C)C3)C2)cc1OC (centres undefined)	none
CS(=O)(=O)N(CC(=O)O)c1cc(C(F)(F)F)ccc1Cl	none
CNC(=O)c1c(O)c2cccc3c2n(c1=O)CC3	none
CCOC(=O)c1sc2nc3c(SCC(=O)O)cc(C(=O)c4ccccc4O)cn3c(=O)c2c1C	GRK2 aptamer HTS 63 | GRK2 CP1 inactive | Aptamer quench SP inactive
O=C(NCCOc1ccccc1)C1CCC(=O)N(C2CCCCCC2)C1 (centres undefined)	none
COC(=O)[C@]1(C)N[C@H](CN(C)C(=O)c2ccc(C)cc2)[C@@H]2C(=O)N(Cc3ccccc3)C(=O)[C@@H]21	none
Cc1cccc(C=NOCCc2ccccc2)n1	none (no result: GRK2 aptamer HTS)
N#C/C(=C\c1ccc(N2CCOCC2)cc1)c1ccccc1	none
CN(CC(=O)Nc1ccc(N2CCOCC2)cc1)C(=O)CCc1ccccc1Cl	none | GRK2 CP1 inactive | Aptamer quench SP inactive
Cc1oc2c(c1C(=O)O)C(=O)c1ccccc1C2=O	none
Cc1cc(C)c(S(=O)(=O)Nc2cc(SCC(=O)O)c(O)c3ccccc23)cc1C	none (no result: B2AR ag, NadD inh, SENP1 inh, ABHD5 PLIN5 PPI)
CC(=O)NC12CC3CC(C1)CC(C(=O)Oc1ccc(N(C)S(=O)(=O)c4cc(C)ccc4C)cc1)(C3)C2	none
